Reference: ChEMBL document CHEMBL2040780, “Antiarrhythmic properties of phenylpiperazine derivatives of phenytoin with α₁-adrenoceptor affinities” (Bioorg Med Chem, 2012)
Calls of active or inactive are those of the source. The rule behind the calls is not given here.

Legend:
[1] = target: T1, Adrenergic receptor alpha-1 (Rattus norvegicus, UniProt P15823+P23944+P43140); assay: Displacement of [3H]prazosin from alpha1 adrenoceptor in rat cerebral cortex after 30 mins by microbeta scintillation counting; type: tissue-based
T1 sequence (P15823 whole entry): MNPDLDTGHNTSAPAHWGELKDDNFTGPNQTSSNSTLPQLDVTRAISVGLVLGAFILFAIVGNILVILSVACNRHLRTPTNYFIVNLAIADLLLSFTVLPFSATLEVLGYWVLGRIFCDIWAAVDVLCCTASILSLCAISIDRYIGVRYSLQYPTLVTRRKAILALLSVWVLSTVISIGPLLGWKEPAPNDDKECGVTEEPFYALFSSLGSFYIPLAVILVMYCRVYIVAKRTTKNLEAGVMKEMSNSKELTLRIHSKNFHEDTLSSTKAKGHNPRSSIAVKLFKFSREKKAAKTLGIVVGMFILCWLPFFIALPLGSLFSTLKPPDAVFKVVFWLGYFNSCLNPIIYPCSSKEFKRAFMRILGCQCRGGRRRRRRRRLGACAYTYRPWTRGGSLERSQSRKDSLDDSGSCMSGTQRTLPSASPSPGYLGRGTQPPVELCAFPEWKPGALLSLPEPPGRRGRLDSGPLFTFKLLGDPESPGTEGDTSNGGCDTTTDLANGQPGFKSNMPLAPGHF
T1 sequence (P23944 whole entry): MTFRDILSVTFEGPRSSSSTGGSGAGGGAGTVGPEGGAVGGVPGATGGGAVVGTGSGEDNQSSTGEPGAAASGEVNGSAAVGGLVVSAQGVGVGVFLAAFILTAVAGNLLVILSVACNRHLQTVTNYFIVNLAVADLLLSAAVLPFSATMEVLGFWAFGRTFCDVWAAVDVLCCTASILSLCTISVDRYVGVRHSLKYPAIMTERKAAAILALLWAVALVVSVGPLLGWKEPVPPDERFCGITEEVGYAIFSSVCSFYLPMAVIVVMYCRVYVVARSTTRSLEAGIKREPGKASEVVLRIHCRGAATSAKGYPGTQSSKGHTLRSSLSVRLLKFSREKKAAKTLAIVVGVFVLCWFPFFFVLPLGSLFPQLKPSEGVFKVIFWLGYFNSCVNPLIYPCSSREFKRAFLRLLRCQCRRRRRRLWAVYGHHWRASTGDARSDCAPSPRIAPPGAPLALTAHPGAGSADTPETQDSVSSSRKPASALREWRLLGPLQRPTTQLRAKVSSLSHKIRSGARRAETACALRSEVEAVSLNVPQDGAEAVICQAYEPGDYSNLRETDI
T1 sequence (P43140 whole entry): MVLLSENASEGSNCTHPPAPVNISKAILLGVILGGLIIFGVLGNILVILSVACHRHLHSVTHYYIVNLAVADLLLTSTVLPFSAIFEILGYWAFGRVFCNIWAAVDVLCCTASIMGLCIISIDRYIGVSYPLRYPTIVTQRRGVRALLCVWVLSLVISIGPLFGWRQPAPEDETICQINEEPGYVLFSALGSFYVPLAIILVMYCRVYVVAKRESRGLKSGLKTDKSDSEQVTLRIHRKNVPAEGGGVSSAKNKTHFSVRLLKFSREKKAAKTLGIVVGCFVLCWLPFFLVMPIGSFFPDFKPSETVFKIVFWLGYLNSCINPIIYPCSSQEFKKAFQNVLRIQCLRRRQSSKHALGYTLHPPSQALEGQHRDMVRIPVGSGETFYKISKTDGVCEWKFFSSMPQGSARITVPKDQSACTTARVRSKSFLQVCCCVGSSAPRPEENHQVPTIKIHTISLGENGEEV
Outline: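 Rat cerebral cortex homogenised in ice-cold 50 mM Tris-HCl (pH 7.6 at 25 °C), washed twice at 20000×g and resuspended at 10 mg wet weight/ml. Incubated with [3H]prazosin (19.5 Ci/mmol) and test compound for 30 min at 25 °C. Nonspecific binding defined with 10 µM phentolamine. GF/B filtration, scintillation counting, three-parameter logistic competition fit.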

[2] = tested on: Rattus norvegicus; assay: Antiarrhythmic activity in Wistar rat assessed as effect on heart beat at 5 mg/kg, iv after 1 min; type: functional
Outline: (§1)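 Male Wistar rats (180–250 g), anaesthetised with thiopental 60 mg/kg ip. Compound given iv in water at 10 mg/kg, or at a lower starting dose of 5 or 2.5 mg/kg. Standard lead II ECG recorded at 50 mm/s just before dosing and at 1, 5 and 15 min after. Heart rate and P–Q, Q–T and QRS intervals were read. n=6 per group, mean ± SEM, one-way ANOVA.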

[3] = tested on: Rattus norvegicus; assay: Antiarrhythmic activity in Wistar rat assessed as effect on heart beat at 5 mg/kg, iv after 5 mins; type: functional; outline: as §1
[4] = tested on: Rattus norvegicus; assay: Antiarrhythmic activity in Wistar rat assessed as effect on heart beat at 5 mg/kg, iv after 15 mins; type: functional; outline: as §1
[5] = tested on: Rattus norvegicus; assay: Cardiotoxicity in Wistar rat assessed as effect on P-Q interval at 5 mg/kg, iv after 1 min; type: toxicity, organism-based; parameters: dose 5 mg/kg, route intravenous; settings: in vivo; outline: as §1
[6] = tested on: Rattus norvegicus; assay: Cardiotoxicity in Wistar rat assessed as effect on P-Q interval at 5 mg/kg, iv after 5 mins; type: toxicity, organism-based; parameters: dose 5 mg/kg, route intravenous; settings: in vivo; outline: as §1
[7] = tested on: Rattus norvegicus; assay: Cardiotoxicity in Wistar rat assessed as effect on P-Q interval at 5 mg/kg, iv after 15 mins; type: toxicity, organism-based; parameters: dose 5 mg/kg, route intravenous; settings: in vivo, 0.25 h; outline: as §1
[8] = tested on: Rattus norvegicus; assay: Cardiotoxicity in Wistar rat assessed as effect on Q-T interval at 5 mg/kg, iv after 1 min; type: toxicity, organism-based; parameters: dose 5 mg/kg, route intravenous; settings: in vivo; outline: as §1
[9] = tested on: Rattus norvegicus; assay: Cardiotoxicity in Wistar rat assessed as effect on Q-T interval at 5 mg/kg, iv after 5 mins; type: toxicity, organism-based; parameters: dose 5 mg/kg, route intravenous; settings: in vivo; outline: as §1
[10] = tested on: Rattus norvegicus; assay: Cardiotoxicity in Wistar rat assessed as effect on Q-T interval at 5 mg/kg, iv after 15 mins; type: toxicity, organism-based; parameters: dose 5 mg/kg, route intravenous; settings: in vivo, 0.25 h; outline: as §1
[11] = tested on: Rattus norvegicus; assay: Cardiotoxicity in Wistar rat assessed as effect on QRS interval at 5 mg/kg, iv after 1 min; type: toxicity, organism-based; parameters: dose 5 mg/kg, route intravenous; settings: in vivo; outline: as §1
[12] = tested on: Rattus norvegicus; assay: Cardiotoxicity in Wistar rat assessed as effect on QRS interval at 5 mg/kg, iv after 5 mins; type: toxicity, organism-based; parameters: dose 5 mg/kg, route intravenous; settings: in vivo; outline: as §1
[13] = tested on: Rattus norvegicus; assay: Cardiotoxicity in Wistar rat assessed as effect on QRS interval at 5 mg/kg, iv after 15 mins; type: toxicity, organism-based; parameters: dose 5 mg/kg, route intravenous; settings: in vivo, 0.25 h; outline: as §1
[14] = tested on: Rattus norvegicus; assay: Antiarrhythmic activity in iv dosed Wistar rat assessed as protection against barium chloride-induced extrasystoles administered 15 mins prior to barium chloride-challenge; type: functional, Heart
Outline: (§2)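 Szekeres model in male Wistar rats. Activity is gradual disappearance of arrhythmia with restored sinus rhythm; protection against disturbances and death scored. Groups of 6 animals.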

[15] = tested on: Rattus norvegicus; assay: Antiarrhythmic activity in dosed Wistar rat assessed as protection against barium chloride-induced fibrillation administered 15 mins prior to barium chloride-challenge; type: functional, Heart; outline: as §2
[16] = tested on: Rattus norvegicus; assay: Antiarrhythmic activity in Wistar rat assessed as protection against adrenaline-induced extrasystoles at 2.5 to 10 mg/kg, iv administered 15 mins prior to adrenaline-challenge; type: functional, organism-based; settings: Heart
Outline: (§3)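 Szekeres model in male Wistar rats anaesthetised with thiopental (60 mg/kg ip). Test compound given iv in water (2.5–10 mg/kg) 15 min before adrenaline 20 µg/kg iv. Scored for extrasystoles, bigeminy and mortality; activity means no premature beats and inhibited arrhythmia versus controls.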

[17] = tested on: Rattus norvegicus; assay: Antiarrhythmic activity in Wistar rat assessed as protection against adrenaline-induced bigeminy at 2.5 to 10 mg/kg, iv administered 15 mins prior to adrenaline-challenge; type: functional, organism-based; settings: Heart; outline: as §3
[18] = tested on: Rattus norvegicus; assay: Antiarrhythmic activity in barium chloride-induced Wistar rat arrhythmia model assessed as protection against mortality at 2.5 to 10 mg/kg, iv administered 15 mins prior to barium chloride-challenge; type: functional, organism-based; settings: Heart; outline: as §2
[19] = tested on: Rattus norvegicus; assay: Antiarrhythmic activity in iv dosed Wistar rat assessed as protection against adrenaline-induced arrhythmia administered 15 mins prior to adrenaline-challenge; type: functional; settings: Heart; outline: as §3
[20] = tested on: Rattus norvegicus; assay: Hypotensive activity in normotensive Wistar rat assessed as decrease in systolic blood pressure at 2.5 to 10 mg/kg, iv at 1 min; type: organism-based, Artery; parameters: dose 2.5-10 mg/kg, route intravenous; settings: in vivo
Outline: (§4)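 Right carotid artery cannulated with heparin-saline-filled tubing for blood pressure recording. After 5 min stabilisation, compound injected iv into the caudal vein (2.5–10 mg/kg, 1 ml/kg). Systolic and diastolic pressure followed for 60 min. n=6 per group, mean ± SEM, one-way ANOVA.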

[21] = tested on: Rattus norvegicus; assay: Hypotensive activity in normotensive Wistar rat assessed as decrease in diastolic blood pressure at 2.5 to 10 mg/kg, iv at 1 min; type: organism-based, Artery; parameters: dose 2.5-10 mg/kg, route intravenous; settings: in vivo; outline: as §4
[22] = tested on: Rattus norvegicus; assay: Hypotensive activity in normotensive Wistar rat assessed as decrease in systolic blood pressure at 2.5 to 10 mg/kg, iv after 1 min measured up to 60 mins; type: organism-based, Artery; parameters: dose 2.5-10 mg/kg, route intravenous; settings: in vivo; outline: as §4
[23] = tested on: Rattus norvegicus; assay: Hypotensive activity in normotensive Wistar rat assessed as decrease in diastolic blood pressure at 2.5 to 10 mg/kg, iv after 1 min measured up to 60 mins; type: organism-based, Artery; parameters: dose 2.5-10 mg/kg, route intravenous; settings: in vivo; outline: as §4
[24] = tested on: Rattus norvegicus; assay: Antiarrhythmic activity in iv dosed Wistar rat assessed as protection against adrenaline-induced extrasystoles administered 15 mins prior to adrenaline-challenge; type: functional, organism-based; settings: Heart; outline: as §3
[25] = tested on: Rattus norvegicus; assay: Antiarrhythmic activity in iv dosed Wistar rat assessed as protection against adrenaline-induced bigeminy administered 15 mins prior to adrenaline-challenge; type: functional, organism-based; settings: Heart; outline: as §3

CN1C(=O)N(CC(O)CN2CCN(c3ccccc3F)CC2)C(c2ccccc2)(c2ccccc2)C1=O.Cl (racemic) gave a Ki [1] of 564.6 nM, a pKi [1] of 6.25 and an Activity [2] of 272 min⁻¹. The Activity [3] was 251 min⁻¹, the Activity [4] was 258 min⁻¹ and the Activity [5] was 64 ms. The Activity [6] was 62 ms, the Activity [7] was 59 ms and the Activity [8] was 81 ms. It also gave an Activity [9] of 74 ms, an Activity [10] of 68 ms and an Activity [11] of 20 ms. For the same compound, the Activity [12] was 17 ms, the Activity [13] was 16 ms and the Activity [14] was over 50%. For the same compound, the Activity [15] was over 50%, the Activity [16] was “Active” and the Activity [17] was “Active”. The Activity [18] was “Active”, the ED50 [19] was 1.92 mg/kg and the Activity [20] was “Toxic”. The Activity [21] was “Toxic”, the Activity [22] was “Non-toxic” and the Activity [23] was “Non-toxic”.

In the case of CC(C)NCC(O)COc1cccc2ccccc12 (stereo unspecified), the Activity [24] is reported as “Active” and the Activity [25] is reported as “Active”.
